Results: paper PMC8995400 (Drug delivery and translational research, 2021)

Legend:
[1] = rats, 2-compartment open model; cited from earlier work
[2] = in 24 h; cited from earlier work
Hec50co cells [3] = assay: Cell viability; type: cell-based, human; conditions: PD98059 alone
[4] = Biodistribution of PD98059 in mouse organs after IV injection; type: in vivo, BALB/CJ mice; conditions: mice; for AUC0-6: IV
Method in brief: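 BALB/CJ mice (8 weeks, 20–23 g) got 113 μg test compound as solution, or as loaded PAMAM-coated PLGA-PEG nanoparticles (3 mg, equivalent dose), IV retro-orbitally. Organs were taken at 5–360 min, rinsed, bead-homogenised in PBS with 7-hydroxyflavone internal standard, and ethyl acetate-extracted. Levels were measured by C18 HPLC-UV at 320 nm against the area ratio to standard. n = 3, mean ± SD.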

[5] = Plasma pharmacokinetics after IV injection in mice; type: in vivo, BALB/CJ mice; conditions: for C0 / clearance / MRT inf / half-life / Vd: BALB/CJ, mouse, iv, 113 ug; for clearance: Cl; for MRT inf: MRT0-inf; for Vd: Vss
Method in brief: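 Same IV dosing of mice (113 μg, solution or nanoparticle-loaded), sampled 5, 30, 60, 120, 180 and 360 min. Blood was spun at 10,600 xg for 5 min, and plasma was extracted and assayed by C18 HPLC-UV (methanol:water 70:30, 0.1% TFA, 320 nm). Concentration–time data were analysed in PK Solver by non-compartmental, 1- and 2-compartment models. n = 3, mean ± SD.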

Hec50co cells [6] = assay: Cell cycle analysis by flow cytometry; type: cell-based, human
Method in brief: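 Hec50co cells seeded at 5×10^3 cells/well in complete DMEM and held 24 hr at 37°C, 5% CO2. They were then exposed 24 hr to taxane (5 or 10 nM), MEK inhibitor (25 μM) or both. Cells were PBS-washed, trypsinized, fixed in ice-cold 70% ethanol 30 min at 4°C, then taken up in PBS with 1% NP40 and 100 μg/mL RNase at 37°C for 30 min. Flow cytometry gave % cells per phase; mean ± SD, n = 3.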

[7] = Non compartment model, IV, mice
[8] = One-compartment model, IV, mice
[9] = Two-compartment model, IV, mice

For `COc1cccc(-c2cc(=O)c3ccccc3o2)c1N` [PD98059, 2-(2-Amino-3-methoxyphenyl)-4H-1-benzopyran-4-one], the distribution half-life [1] is given as “less than 10 minutes”, the “free PD98059 dissolved” value [2] is given as “more than 80%” and the cytotoxicity (Hec50co cells [3]; 5 μM) is given as 3.8%. For the same compound, the cytotoxicity (Hec50co cells [3]; 10 μM) was 5.3%, the cytotoxicity (Hec50co cells [3]; 25 μM) was 17% and the “maximum PD98059 level in the brain” value ([4]; 5 minutes following IV injection) was “about 3 μg/g”. The AUC0-6 ([4]; Brain) was 334.25 μg x min/mL, the AUC0-6 ([4]; Heart) was 160.37 μg x min/mL and the AUC0-6 ([4]; Kidney) was 301.47 μg x min/mL. For the same compound, the AUC0-6 ([4]; Liver) was 125.38 μg x min/mL, the AUC0-6 ([4]; Lung) was 459.51 μg x min/mL and the AUC0-6 ([4]; Muscle) was 129.86 μg x min/mL. The AUC0-6 ([4]; Pancreas) was 177.37 μg x min/mL, the AUC0-6 ([4]; Spleen) was 129.72 μg x min/mL and the C0 ([5]; C0, Non compartment model, mice) was 2910 ng/mL. The C0 ([5]; C0, One-compartment model, mice) was 2630 ng/mL, the C0 ([5]; C0, Two-compartment model, mice) was 3150 ng/mL and the clearance ([5]; Non compartment model, mice) was 0.31 mL/min. The clearance ([5]; One-compartment model, mice) was 1.25 mL/min, the clearance ([5]; Two-compartment model, mice) was 0.29 mL/min and the MRT inf ([5]; Non compartment model, mice) was 7.29 h. It also gave an MRT inf ([5]; One-compartment model, mice) of 0.503 h, an MRT inf ([5]; Two-compartment model, mice) of 9.26 h and a half-life ([5]; T1/2(α), Two-compartment model, mice) of 9.06 min. It also gave a half-life ([5]; T1/2(β), Two-compartment model, mice) of 428 min, a half-life ([5]; T1/2, Non compartment model, mice) of 315 min and a half-life ([5]; T1/2, One-compartment model, mice) of 20.9 min. For the same compound, the Vd [5, 7] was 0.136 L, the Vd [5, 8] was 0.0379 L and the Vd [5, 9] was 0.163 L. For the same compound, the K ([5]; Non compartment model, IV 113 μg PD98059, mice) was 0.0022 min⁻¹, the AUC0-inf [5, 7] was 320.68 μg x min/mL and the AUC0-t [5, 7] was 175.72 μg x min/mL. The AUMC0-inf [5, 7] was 140,206.69 μg x min^2/mL, the V [5, 7] was 141.65 mL and the AUC0-inf [5, 8] was 79.61 μg x min/mL. The AUC0-t [5, 8] was 79.61 μg x min/mL, the AUMC0-inf [5, 8] was 2,402.29 μg x min^2/mL and the K [5, 8] was 0.033 min⁻¹. The V [5, 8] was 37.90 mL, the A [5, 9] was 2.65 µg/mL and the AUC0-inf [5, 9] was 340.78 μg x min/mL. The AUC0-t [5, 9] was 170.01 μg x min/mL, the AUMC0-inf [5, 9] was 189,279.12 μg x min^2/mL and the B [5, 9] was 0.49 µg/mL. For the same compound, the K10 [5, 9] was 0.0092 min⁻¹, the K12 [5, 9] was 0.055 min⁻¹ and the K21 [5, 9] was 0.013 min⁻¹. The V [5, 9] was 31.72 mL, the α [5, 9] was 0.076 min⁻¹ and the β [5, 9] was 0.0016 min⁻¹. For the same compound, the “cells at the G0/G1 phase” value (Hec50co cells [6]; 25 μM PD98059, 24 hr) was 63.04%.

For `CC(=O)O[C@H]1C(=O)[C@@]2(C)[C@H]([C@H](OC(=O)c3ccccc3)[C@]3(O)C[C@H](OC(=O)[C@H](O)[C@@H](NC(=O)c4ccccc4)c4ccccc4)C(C)=C1C3(C)C)[C@]1(OC(C)=O)CO[C@@H]1C[C@@H]2O` [PTX, paclitaxel], the “cells at the G2/M phase” value (Hec50co cells [6]; 5 nM PTX + 25 μM PD98059, 24 hr) was 42.15%, the “cells at the G2/M phase” value (Hec50co cells [6]; 5 nM PTX, 24 hr) was 37.2% and the “cells at the G2/M phase” value (Hec50co cells [6]; 10 nM PTX + 25 μM PD98059, 24 hr) was 74.99%. For the same compound, the “cells at the G2/M phase” value (Hec50co cells [6]; 10 nM PTX, 24 hr) was 45.74%.
